We go through 24 compounds from PubChem BioAssay.

Experiment [1] is described as follows: S. cerevisiae growth inhibition in permissive medium (OD615), pilot counter-assay for S. cerevisiae lifespan shortening project, permissive growth control (AID 705;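 active means growth inhibition above 25% in both replicates, a cutoff set 3 SD above the mean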). The note with it: OD615, 24 h, at 10 µM, active compounds read high. In a few lines: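 System: engineered DeaD yeast; Medium: permissive raffinose/galactose medium; Compound dosing: 10 µM single dose, 0.25% DMSO; Incubation: 4 h cell pre-growth, 24 h exposure at 30 °C; Technique: OD at 615 nm; Evaluation: growth inhibition from lowered OD615 after 24 h.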

A short description of experiment [2]: S. cerevisiae growth inhibition in restrictive medium, OD615, pilot screen, restrictive growth control, yeast lifespan reduction project (AID 706;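 active means growth inhibition above a set limit, 3 SD over mean compound inhibition, in both replicates, cut at about 43% in these data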;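 further: modified DeaD lifespan yeast strain shifted to restrictive glucose medium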). To be noted: OD615, 48 h, at 10 µM, active compounds read high. An outline of the steps:
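Material: modified S. cerevisiae; buffer or medium: CSMM-D glucose medium; doses: one concentration, 10 µM final, 0.25% DMSO; incubation: 48 h compound exposure at 30 °C; detection: optical density at 615 nm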

Experiment [3] in a line: doxorubicin toxicity protection in MRP-1 cells – H69AR cells, CellTiter-Glo, duplicate, MRP-1 activator project, pilot screen (AID 807;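 active means viability increase at or above a cutoff of the median across tested compounds plus 3 SD, cut at about 8.5% in these data, passing the limit was not always enough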;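 further: compound pretreatment 18-22 h then 72 h combined with doxorubicin; 0% = doxorubicin alone and 100% = vehicle without doxorubicin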). The note with it: H69AR viability with doxorubicin, CellTiter-Glo luminescence; at 10 µM; active compounds read high.
Experiment [4] is described as follows: viability of HCT116 without oncogenic beta-catenin – human colon tumor cells, pilot screen (AID 823).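 Further: 0% = wells killed by 20 µM Hyamine and 100% = untreated DMSO cell wells.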 The note with it: HCT116 beta-catenin knockout viability, CellTiter-Glo, 60 h; at 10 µM; active compounds read low. Background: Cellular ATP, detected with luciferase, serves as a proxy for viable cell number.
Experiment [5] can be described thus: viability of PTEN-null HCT116 cells – cell-based, HCT116 clonal line, CellTiter-Glo, pilot screen (AID 824;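 active means viability at or below 27.92% in each of two runs, the all-compound median minus 4 SD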;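 further: 0% = 20 µM Hyamine control and 100% = vehicle cell control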). To be noted: HCT116 PTEN-deleted viability, 60 h, at 10 µM, active compounds read low.
The nature of experiment [6]: RAM pathway blockade in budding yeast – dse1pr::URA3 reporter, 5-FOA selection, pilot screen (AID 869;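 active means inhibition over a set limit, the all-compound mean plus 3 SD, in both replicate runs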;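 further: 0% = DMSO wells with no growth and 100% = 10 µM 1-NA-PP1 with full growth; RAM network block rescues cells from 5-FOA so hits raise OD615 growth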). To be noted: S. cerevisiae dse1pr::URA3 5-FOA growth, OD615, 2 d; at 10 µM; active compounds read high; strain carries analog-sensitive mutant Cbk1 kinase.
Experiment [7] is described as follows: RAM signaling pathway blockade in yeast – S. cerevisiae, Pdr1DBD-CYC8 efflux-inhibited sensitized strain, primary screen (AID 1298;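 active means RAM network inhibition above 8.4% in each of two replicates, 3 SD over the compound average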;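 further: 0% = DMSO untreated cells without growth and 100% = 10 µM 1-NA-PP1 full growth; higher means more yeast growth rescued from 5-FOA killing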). To be noted: S. cerevisiae cbk1-as DSE1-URA3 strain, 5-FOA growth OD615, 2 d; at 50 µM; active compounds read high.

Values without a mark were called inactive. Results filed as inconclusive are left out. Active and inactive are the calls of the source.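 How the source made its calls, unless noted: active means cell viability at or below a set limit in both duplicate runs, the limit being the all-compound median minus 4 SD (cut at about 23% in these data, passing the limit was not always enough); inconclusive means no clear call, values can overlap the other calls; inactive means the rest.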

A word on the viability: it is a read-out of living cells in per cent, often relative to untreated cells. Usually inhibition stands for the drop in the measured response relative to a control, in per cent. On to `CCN1CCN(C(=O)C2CCN(Cc3nc(-c4cccc(Cl)c4)oc3C)CC2)CC1`, for which the growth inhibition in experiment [1] was -1.82%; in experiment [2], -14.3%. Also, the viability increase in experiment [3] was -4.04%. Also, the viability in experiment [4] is 69%; in experiment [5], 72.4%. Also, the inhibition in experiment [6] was 0.9%. Also, in experiment [7], the RAM network inhibition is 1.16%.

`CCCCOC(=O)Nc1sc2c(c1C(=O)OC)CCC2`: the growth inhibition is -6.32% in experiment [1] and 6.97% in experiment [2]. Further, the viability increase in experiment [3] is -2.72%. Also, the results for the viability in experiment [4] and in experiment [5] were 96.2% and 92.4%, respectively. For the same compound, in experiment [6], the inhibition was 0.325%. In addition, the RAM network inhibition in experiment [7] was 8.11%.

In the case of `CN(C)CCCCCNCCCNC(=O)/C=N\O`, the growth inhibition in experiment [1] was -2.17%; in experiment [2], 3.62%. Also, in experiment [3], the viability increase was 0.12%. Also, the viability in experiment [4] was 98.3%; in experiment [5] it was 103%. Moreover, the inhibition in experiment [6] is 3.2%. The RAM network inhibition in experiment [7] was 1.4%.

`Cc1cc(C)cc(N(CC(=O)NC2CC3CCC2C3)S(C)(=O)=O)c1` (stereo not drawn): the growth inhibition is -11.4% in experiment [1] and -10.6% in experiment [2]. Besides, the viability increase in experiment [3] is -0.31%. Also, the viability in experiment [4] is 90.4%; in experiment [5] it was 88%. The inhibition in experiment [6] is -0.04%. Further, the RAM network inhibition in experiment [7] was 2.79%.

Turning to `COc1ccc(OC)c2sc(NC(=O)c3ccc(Cl)s3)nc12`, the growth inhibition in experiment [1] was -16.4%; in experiment [2], -10.6%. Further, in experiment [3], the viability increase was -3.79%. Also, the viability in experiment [4] is 22% (active); in experiment [5], 13.8% (active). Besides, in experiment [6], the inhibition was 3.47%. For the same compound, in experiment [7], the RAM network inhibition was 5.85%.

Regarding `COC(=O)C1=C(C)OC(N)=C(C#N)C1c1ccccc1F` (stereo not drawn), the growth inhibition is -9.68% in experiment [1] and -3.74% in experiment [2]. Also, the viability increase in experiment [3] is -3.38%. The viability in experiment [4] was 94.9%; in experiment [5], 98.1%. Also, the inhibition in experiment [6] was -0.37%. For the same compound, the RAM network inhibition in experiment [7] is -0.76%.

On to `C=CCn1c(CSc2nc3ccccc3s2)nnc1SCC(=O)OCC`, for which the figures for the growth inhibition in experiment [1] and in experiment [2] were -1.57% and 27.4%, respectively. Further, the viability increase in experiment [3] is -0.04%. Further, the viability in experiment [4] was 97.6%; in experiment [5], 101%. Besides, the inhibition in experiment [6] was -0.335%. Moreover, in experiment [7], the RAM network inhibition is 9.66%.

In the case of `CCOC(=O)c1ccc(CSc2n[nH]c(C)n2)o1`, the growth inhibition in experiment [1] is -3.09%; in experiment [2], -7.67%. In experiment [3], the viability increase is -2.58%. Also, the values for the viability in experiment [4] and in experiment [5] were 97.7% and 96.7%, respectively. Also, in experiment [6], the inhibition is -1.18%. Also, the RAM network inhibition in experiment [7] was 1.95%.

Consider `Cc1cc(Nc2cccc(F)c2)n2ncnc2n1`, for which the growth inhibition is -0.15% in experiment [1] and 12.3% in experiment [2]. In addition, in experiment [3], the viability increase was 0%. In addition, the viability was 101% in experiment [4] and 106% in experiment [5]. The inhibition in experiment [6] is 1.23%. In addition, the RAM network inhibition in experiment [7] was 0.16%.

As to `COc1ccc(NC(=O)C2CCN(C(=O)c3ccccc3)CC2)c(OC)c1`, the growth inhibition was 9.86% in experiment [1] and -0.9% in experiment [2]. Besides, in experiment [3], the viability increase is -2.96%. Besides, the viability was 95.8% in experiment [4] and 94.8% in experiment [5]. For the same compound, the inhibition in experiment [6] is 2.57%. Moreover, the RAM network inhibition in experiment [7] is 3.44%.

Take `c1ccc(CNn2c(N3CCOCC3)nc3ccccc32)cc1`: the growth inhibition in experiment [1] was -14.9%; in experiment [2] it was -10.9%. Moreover, the viability increase in experiment [3] is -3.02%. The viability is 93% in experiment [4] and 93.2% in experiment [5]. Moreover, in experiment [6], the inhibition is 0.5%. Besides, the RAM network inhibition in experiment [7] is 4.26%.

As for `Cc1ccc(Cn2c(Sc3nnc(C)s3)nc3c2c(=O)[nH]c(=O)n3C)cc1`, the results for the growth inhibition in experiment [1] and in experiment [2] were -1.77% and -4.4%, respectively. Besides, the viability increase in experiment [3] is -2.58%. For the same compound, the viability is 85.8% in experiment [4] and 78.6% in experiment [5]. In addition, in experiment [6], the inhibition is 2.5%. Further, the RAM network inhibition in experiment [7] is 1.84%.

On to `O=C(C1CCCCN1S(=O)(=O)c1ccc(F)cc1)N1CCN(c2ccccc2F)CC1` (stereo not drawn), for which the growth inhibition in experiment [1] was -14.1%; in experiment [2] it was -8.47%. In addition, in experiment [3], the viability increase is -1.06%. The values for the viability in experiment [4] and in experiment [5] were 80.8% and 82.9%, respectively. For the same compound, the inhibition in experiment [6] is -0.01%. In addition, in experiment [7], the RAM network inhibition is 1.9%.

Regarding `COC(=O)c1ccccc1NC(=O)CSc1nc(N)cc(N)n1`, the growth inhibition in experiment [1] was -11.6%; in experiment [2], 5.95%. Moreover, the viability increase in experiment [3] is -2.46%. Moreover, the viability in experiment [4] is 94.1%; in experiment [5] it was 98.3%. Also, the inhibition in experiment [6] was 0.39%. In addition, the RAM network inhibition in experiment [7] is -0.05%.

For the compound `CCOC(=O)c1ccccc1NC(=O)CN(c1cccc(OC)c1)S(C)(=O)=O`, the growth inhibition is -7.1% in experiment [1] and -3.34% in experiment [2]. The viability increase in experiment [3] was -5.04%. For the same compound, the viability in experiment [4] is 91.7%; in experiment [5], 83.3%. Moreover, the inhibition in experiment [6] was 1.65%. Moreover, the RAM network inhibition in experiment [7] is 4.56%.

For the compound `CS(=O)(=O)N(CC(=O)NCc1ccco1)c1cc(C(F)(F)F)ccc1Cl`, the growth inhibition is 0.43% in experiment [1] and -4.23% in experiment [2]. In addition, in experiment [3], the viability increase is -3.09%. In addition, the values for the viability in experiment [4] and in experiment [5] were 99% and 92.8%, respectively. In experiment [6], the inhibition is 0.68%. Moreover, in experiment [7], the RAM network inhibition is 2.65%.

Take `Cn1c(=O)[nH]c(=O)c2c1nc(NC1CCCCC1)n2CCO`: the growth inhibition is -16.7% in experiment [1] and -22.4% in experiment [2]. The viability increase in experiment [3] was -2.15%. The viability is 102% in experiment [4] and 97.9% in experiment [5]. Besides, the inhibition in experiment [6] is 1.19%. The RAM network inhibition in experiment [7] is 3.67%.

`O=c1cc(N2CCOCC2)[nH]c(=O)n1-c1ccc(Cl)cc1`: the results for the growth inhibition in experiment [1] and in experiment [2] were -5.36% and -6.01%, respectively. In experiment [3], the viability increase was -1.67%. Further, the viability in experiment [4] was 105%; in experiment [5], 97.2%. The inhibition in experiment [6] was 1.17%. In addition, the RAM network inhibition in experiment [7] is 1.09%.

For `CC(=O)Nc1ccc(NC(=O)c2ccco2)cc1`, the growth inhibition in experiment [1] was -9.41%; in experiment [2], -14.5%. For the same compound, the viability increase in experiment [3] is -2.09%. Moreover, the values for the viability in experiment [4] and in experiment [5] were 94.1% and 96.8%, respectively. Besides, the inhibition in experiment [6] was -0.19%. In experiment [7], the RAM network inhibition is 2.4%.

For the compound `CCCC(=O)Nc1nnc(-c2ccc(Cl)s2)o1`, the growth inhibition was -6.95% in experiment [1] and 2.92% in experiment [2]. In addition, the viability increase in experiment [3] is -3.1%. Also, the viability was 95.6% in experiment [4] and 91.2% in experiment [5]. For the same compound, the inhibition in experiment [6] is 1.61%. The RAM network inhibition in experiment [7] was 1.6%.

As for `Cc1ccc(S(=O)(=O)N(C)CCCC(=O)N2CCOCC2)cc1`, the growth inhibition in experiment [1] is -17.3%; in experiment [2] it was -6.47%. For the same compound, the viability increase in experiment [3] is -1.27%. The viability in experiment [4] is 101%; in experiment [5], 96.1%. The inhibition in experiment [6] was 1.17%. In experiment [7], the RAM network inhibition was 3.03%.

On to `CCOC(=O)c1ccccc1NC(=O)CC1SC(=NC)N(C)C1=O` (stereo not drawn), for which the growth inhibition in experiment [1] was -10.3%; in experiment [2], -22.9%. Also, in experiment [3], the viability increase was -2%. Besides, the values for the viability in experiment [4] and in experiment [5] were 102% and 96.2%, respectively. The inhibition in experiment [6] was 2.04%. For the same compound, the RAM network inhibition in experiment [7] was 4.34%.

For `Brc1ccc2c(c1)c1nc3ccccc3nc1n2CCN1CCOCC1`, the growth inhibition in experiment [1] was -11%; in experiment [2], -0.14%. For the same compound, in experiment [3], the viability increase was -5.95%. The viability in experiment [4] was 56%; in experiment [5], 59.4%. In addition, the inhibition in experiment [6] was 4.42%. Also, the RAM network inhibition in experiment [7] was 5.58%.

Take `NC(=O)NC1CCCc2c1[nH]c1ccc(Cl)cc21` (stereo not drawn): the figures for the growth inhibition in experiment [1] and in experiment [2] were 1.64% and 3.78%, respectively. For the same compound, in experiment [3], the viability increase is 0.04%. For the same compound, the results for the viability in experiment [4] and in experiment [5] were 89.9% and 87.3%, respectively. Also, the inhibition in experiment [6] was 1.15%. For the same compound, the RAM network inhibition in experiment [7] is 0.26%.
